From PubChem
MBD2 inh = inhibitors of human MBD2 binding to methylated oligonucleotide; Q9UBB5; TR-FRET; inhibition, % at 4.4 µM; 370,000 compounds, 0.31% hits; AID 686964; in the data active = inhibition above about 13%
UHRF1 binding = UHRF1 methyl-DNA binding inhibition | Q96T88 | UHRF1 binding to methylated oligo, TR-FRET | inhibition, % at 4.4 µM | 370,000 compounds, 0.75% hits;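 also: UHRF1 SRA domain binding a hemimethylated CpG hairpin DNA probe; 0% = median of test compound wells and 100% = reference inhibitor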
ABHD5 PLIN5 PPI = blocks binding of human ABHD5 to perilipin-5; inhibition, % at 4 µM; Q00G26+Q8WTS1; 360,000 compounds, 0.78% hits; Split G. princeps luciferase complementation, luminescence, 4 h;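 active = inhibition above the mean inhibition across every tested compound plus 3 SD, cut at about 22% in these data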;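 also: 0% = DMSO only wells and the 100% control is not disclosed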
PRMT1 inh = inhibitors of human PRMT1; Q99873; recombinant PRMT1, activity-based probe fluorescence polarization; inhibition, % at 2.79 µM; 370,000 compounds, 1.3% hits; AID 652257;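 active = inhibition above about 21% made by adding two undisclosed values, limit read from the data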
Target sequence (Q99873 whole entry, looked up): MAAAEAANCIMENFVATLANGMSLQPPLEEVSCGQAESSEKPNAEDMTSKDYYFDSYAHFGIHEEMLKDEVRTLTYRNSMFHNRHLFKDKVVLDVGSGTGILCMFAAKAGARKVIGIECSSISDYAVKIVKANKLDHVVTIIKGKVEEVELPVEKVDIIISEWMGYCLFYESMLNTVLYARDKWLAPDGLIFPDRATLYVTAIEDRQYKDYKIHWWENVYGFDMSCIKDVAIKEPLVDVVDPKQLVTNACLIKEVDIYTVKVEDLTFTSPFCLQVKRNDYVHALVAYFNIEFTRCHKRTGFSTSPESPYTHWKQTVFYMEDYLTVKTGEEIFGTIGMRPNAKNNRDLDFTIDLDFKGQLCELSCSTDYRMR
LEDGF integ inh = blocks HIV-1 LEDGF/p75-dependent DNA integration; inhibition, % at 3.7 µM; TR-FRET IN-LEDGF/p75 DNA integration, Eu/Cy5; AID 743269; 370,000 compounds, 0.64% hits;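 active = inhibition above the screen-wide mean plus 3 SD, cut at about 13% in these data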;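 also: signal is the Cy5 over europium emission ratio at 671 and 618 nm; 0% = plate median of compound wells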
RBBP9 inh = human RBBP9 hydrolase inhibition. O75884. recombinant RBBP9, FP-Rh probe fluorescence polarization. inhibition, % at 7.94 µM. 220,000 compounds, 0.2% hits. AID 1515;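 active = inhibition above the campaign mean of all tested compounds plus 3 SD, cut at about 14% in these data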;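 also: plate controls were DMSO wells with RBBP9 for no effect and wells lacking RBBP9 protein for full effect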
Target sequence (O75884 whole entry, looked up): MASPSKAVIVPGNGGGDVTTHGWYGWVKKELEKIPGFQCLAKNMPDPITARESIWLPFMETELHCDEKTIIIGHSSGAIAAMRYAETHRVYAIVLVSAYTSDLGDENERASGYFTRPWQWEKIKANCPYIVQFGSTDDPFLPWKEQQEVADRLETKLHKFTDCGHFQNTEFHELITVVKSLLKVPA
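Test system: recombinant human RBBP9; Timing: 30 min then 45 min, 25 °C; Detection: fluorescence polarization; Control set: RBBP9 with DMSO as uninhibited control, no-protein wells as full inhibition; Compound dosing: one concentration, 7.94 µM nominal, 0.794% DMSO; Probe or stimulus: FP-Rh activity-based probe, 375 nM before mixing.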
UHRF1 DNA bind = UHRF1 methyl-oligo binding inhibition as MBD2 counter-screen | shares compounds with MBD2 inh | UHRF1 binding to methylated oligonucleotide, TR-FRET | inhibition, % at 4.4 µM | 1,000 compounds, 25% hits | AID 720530;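 also: UHRF1 SRA domain binding a labeled hemimethylated CpG hairpin DNA; 0% = vehicle only and 100% = reference inhibitor with vehicle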
MBD2 DBD conf = MBD2-DBD methyl-DNA binding inhibition, TR-FRET confirmation. TR-FRET MBD2-DBD binding to methylated oligonucleotide. 1,000 compounds, 26% hits. inhibition, % at 4.4 µM. shares compounds with MBD2 inh; in the data active = inhibition above about 14%
Numbers without * were called inactive; . = no result given. Hits are enriched below; roughly 3.1% of the tested compounds scored in any of these assays. Rule as the data show it, unless noted: active = inhibition above about 21%; inactive = the rest.

SMILES	MBD2 inh	UHRF1 binding	ABHD5 PLIN5 PPI	PRMT1 inh	LEDGF integ inh	RBBP9 inh	UHRF1 DNA bind	MBD2 DBD conf
O=S1(=O)c2ccc(Br)cc2OC[C@H](Cc2ccccc2)N1Cc1cn(Cc2ccc(Cl)cc2)nn1	2	-2	.	-2	0	.	.	.
C#CCN(Cc1ccco1)C(=O)c1nnc2c3cc(OC)ccc3n(S(=O)(=O)c3ccc(OC)cc3)c2n1	26*	1	.	6	-3	.	6	20*
c1nc(NCC2CCCCO2)c2cc(-c3ccc4c(c3)OCO4)ccc2n1 (stereo not drawn)	4	0	.	0	-2	.	.	.
COc1ccc(-c2oc3ncnc(NCCCN(C)C)c3c2-c2ccc(OC)cc2)cc1	15*	5	10	-1	2	.	14	10
Cc1ccccc1NC(=O)c1ccc2nccnc2c1	16*	1	0	1	2	.	6	-1
C[C@H]1[C@@H](NC(=O)C#Cc2ccccc2)CC[C@@]23CCCN2C(=O)CCC[C@@H]13	-4	0	.	1	-3	.	.	.
COc1ccc2c(c1)c(/C=N/Nc1ccc(C(=O)O)cc1)c(C)n2C	15*	0	-1	5	7	-7	7	2
O=C(Cn1cc(COc2cccc([N+](=O)[O-])c2)nn1)c1ccc(O)cc1	13*	21*	2	6	6	.	11	9
CCN1Cc2nnn(Cc3ccccc3)c2-c2cc(N3CCCC3)ccc2S1(=O)=O	3	-4	.	-3	-2	.	.	.
Cc1ccc2nc(-c3ccc(NC(=O)CSCC(=O)O)cc3)sc2c1	5	-3	11	-7	5	-5	.	.
O=C(CN1CCOCC1)Nc1ccc(Oc2ccccc2)cc1	-2	0	1	-1	1	-5	.	.
COc1ccc(CNC(=O)CSc2nnc3c(n2)[nH]c2ccc(OC)cc23)cc1	-5	-1	2	-4	5	.	.	.
O=S1(=O)c2ccc(Br)cc2OC[C@H](Cc2ccccc2)N1Cc1cn(Cc2ccc(C(F)(F)F)cc2)nn1	0	-1	.	-2	1	.	.	.
CCN1CCN(C(=O)Nc2ccccc2OC)CC1	14*	-1	2	-1	1	-1	3	2
C=C(C)C(=O)Nc1cccc(C2=NOC3(C2)C[C@H](C(N)=O)N(C(=O)COc2ccc(Cl)cc2)C3)c1 (stereo partly drawn)	51*	69*	5	3	16*	.	88*	69*
CC1(C)CC(=O)C=C(NCc2ccco2)C1	35*	2	1	1	-2	-14	4	3
COc1ccc(/C=C(/NC(=O)c2ccc(Br)o2)C(=O)Nc2cccc(C(=O)O)c2)cc1	1	-1	9	2	-3	.	.	.
Cc1nnc(SCC(=O)Nc2cc(S(=O)(=O)N3CCOCC3)ccc2C)s1	0	-1	-11	0	-2	.	.	.
O=C(Nc1cnc2ccccc2c1)N1CCOCC1	16*	20	-4	6	0	4	13	7
Cc1c(CC(=O)O)c(=O)oc2c(C)c3occ(-c4ccc(Br)cc4)c3cc12	30*	1	5	2	3	.	0	3
CCCc1c(C)[nH]c2ccc(C(=O)O)cc2c1=S	25*	77*	1	15	12	1	38*	23*
CN(C(=O)C=Cc1ccccc1)c1ccccc1	24*	2	-2	-1	-1	.	5	1
COc1cc(SC)ccc1C(=O)Nc1ccccn1	-3	-2	-2	-1	3	-6	.	.
O=C(CSc1nnc(-c2cccnc2)n1Cc1ccco1)Nc1ccc(Cl)cc1	7	0	.	1	-4	.	.	.
COC(=O)[C@]12C[C@H](CC(=O)NCC34CC5CC(CC(C5)C3)C4)C(=O)N(CCC3=CCCCC3)C1=C[C@H](C1CCCC1)O[C@@H]2C	1	3	.	2	-1	.	.	.
SMILES	MBD2 inh	UHRF1 binding	ABHD5 PLIN5 PPI	PRMT1 inh	LEDGF integ inh	RBBP9 inh	UHRF1 DNA bind	MBD2 DBD conf
O=C(Nc1cccnc1)C1(c2ccccc2)CCCC1	16*	23*	10	6	3	-6	6	2
COc1cc(NC(=O)c2ccc(OC)c([N+](=O)[O-])c2)ccc1NC(=O)c1ccco1	18*	-3	8	-3	1	-2	8	2
Cc1ccc(S(=O)(=O)N/N=C\c2cc3c(cc2Br)OCO3)cc1	-2	-4	-8	-1	2	2	.	.
Cc1ccc(CC(=O)Nc2cccc(C)n2)cc1	15*	20	2	4	4	-3	6	3
Cc1cccc(Cn2cc(SCC(=O)Nc3nccs3)c3ccccc32)c1	30*	1	-11	5	2	-4	5	1
CCN(CC)C(=O)c1cc2c(=O)c3cc(F)ccc3oc2nc1C	19*	1	6	0	2	-4	5	5
COc1ccc(/C=C(\NC(=O)c2ccco2)C(=O)NCCc2nc3ccccc3[nH]2)cc1	0	3	-2	7	-9	0	.	.
CCN(c1ccccc1)S(=O)(=O)c1cc(C(=O)O)ccc1C	25*	60*	-2	6	9	-6	51*	27*
C=CCOC(=O)C1=C(C)N=c2sc(=C3C(=O)N(CC(=O)O)c4ccccc43)c(=O)n2C1c1ccc(OC)cc1 (stereo not drawn)	2	0	.	5	0	.	.	.
CCOC(=O)C1=C(N)n2c(s/c(=C\c3ccco3)c2=O)=C(C(=O)OCC)C1c1ccco1 (stereo not drawn)	.	.	8	.	.	-1	.	.
CCOC(=O)c1cnc2c(cnn2C)c1NCc1ccc(OC)cc1	44*	19	-1	-3	-3	-9	11	11
O=C(Cn1nnc(-c2ccc(N3CCOCC3)cc2)n1)c1ccc(F)cc1	4	6	.	3	-4	.	.	.
